Source: ChEMBL document CHEMBL1833940, “Discovery of 3-(2,6-dichloro-3,5-dimethoxy-phenyl)-1-{6-[4-(4-ethyl-piperazin-1-yl)-phenylamino]-pyrimidin-4-yl}-1-methyl-urea (NVP-BGJ398), a potent and selective inhibitor of the fibroblast growth factor receptor family of receptor tyrosine kinase” (J Med Chem, 2011)
pIC50: −log10 of the molar value. Active and inactive are the calls of the source. The calls are words filed in the database; no cut-off is given here.

Key:
[1] = target: Phosphatidylinositol 4-kinase beta (Homo sapiens, UniProt Q9UBF8); assay: Inhibition of PI4Kbeta by luminescent kinase assay
[2] = tested on: Rattus norvegicus; assay: Dose normalized AUC in Wistar rat at 10 mg/kg, po by LC-MS/MS analysis; assay type: ADME, organism-based; set-up: dose 10 mg/kg, route oral; conditions: in vivo
Outline: (§1)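 Female Wistar rats received either an iv femoral-vein dose of 5 mg/kg in NMP/PEG200 (1:9) or an oral dose of monophosphate salt at 10 mg/kg (free base) in acetate buffer pH 4.6/PEG300. Plasma was sampled by sublingual bleeding at 0.083–24 h (n = 4 staggered, or n = 3–4 serial). Plasma levels were measured by LC-MS/MS (LOQ 10 ng/mL).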

[3] = tested on: Rattus norvegicus; assay: Inhibition of FGFR autophosphorylation in RT112 tumor bearing nude rowett rat assessed as decrease in pFRS2 concentration at 8.51 mg/kg, po administered as a single dose after 16 hrs by Western blot analysis; assay type: functional, organism-based; set-up: dose 8.51 mg/kg
Outline: (§2)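 RT112 subcutaneous xenografts in female nude Rowett rats (n = 4). Single oral gavage of the monophosphate salt at 4.25 or 8.51 mg/kg (free base equivalents) in acetic acid–acetate buffer pH 4.6/PEG300 (1:1). Tumors were collected at time points up to 24 h, frozen, homogenized and lysed. Western blots probed pFRS2(Tyr196) and pMAPK, with total FRS2, total MAPK or β-tubulin as loading controls.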

[4] = tested on: Rattus norvegicus; assay: Inhibition of FGFR autophosphorylation in RT112 tumor bearing po dosed nude rowett rat assessed as decrease in pMAPK concentration administered as a single dose by Western blot analysis; assay type: functional, organism-based; outline: as §2
[5] = target: Receptor tyrosine-protein kinase erbB-2 (Homo sapiens, UniProt P04626); assay: Inhibition of recombinant ERBB2
Outline: (§3)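 Purified recombinant kinases under optimized conditions with peptide substrates. ATP was set at each kinase's Km. Phosphorylation was read by microfluidic mobility-shift separation of substrate and product; IC50 determined.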

[6] = Half life in plasma of RT112/luc1 cells implanted athymic nude mouse at 20 mg/kg, po by LC/MS/MS analysis; assay type: ADME, organism-based; set-up: dose 20 mg/kg, route oral
Outline: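 Female athymic nude mice carried subcutaneous RT112/luc1 tumors (5 × 10^6 cells in HBSS with 50% Matrigel, right flank; about 300–400 mm3). Dosed by oral gavage at 20 mg/kg as a suspension in PEG300/D5W (2:1, v/v). Groups (n = 4) were sacrificed at 0.083–24 h.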

[7] = target: Casein kinase I isoform gamma-3 (Homo sapiens, UniProt Q9Y6M4); assay: Inhibition of recombinant CK1-gamma3; outline: as §3
[8] = target: Tyrosine-protein kinase CSK (Homo sapiens, UniProt P41240); assay: Inhibition of recombinant CSK
Outline: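 Purified recombinant kinases under optimized conditions, with peptide substrates and ATP at each kinase's Km. Phosphorylation was read out by microfluidic mobility shift, and IC50 values were obtained.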

[9] = Volume of distribution at steady state in Wistar rat at 5 mg/kg, iv by LC-MS/MS analysis; assay type: ADME, organism-based; set-up: dose 5 mg/kg, route intravenous; conditions: in vivo, read-out: Vdss
Outline: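 Female Wistar rats received 5 mg/kg iv into the femoral vein in NMP/PEG200 (1:9), or the monophosphate salt orally at 10 mg/kg (free base) in acetate buffer pH 4.6/PEG300. Serial sublingual plasma samples were taken from 0.083 to 24 h.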

[10] = target: MAP kinase-interacting serine/threonine-protein kinase 1 (Homo sapiens, UniProt Q9BUB5); assay: Inhibition of recombinant MNK1; outline: as §3
[11] = tested on: Rattus norvegicus; assay: Toxicity in nude Rowett rat xenografted with human RT112 cells assessed as morbidity at 5 mg/kg, po qd administered for 20 days; assay type: organism-based, RT-112; set-up: dose 5 mg/kg, route oral; conditions: in vivo, 480 h
Outline: (§4)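 Female nude Rowett rats carried subcutaneous RT112 tumors (1 × 10^6 cells in Matrigel), starting at about 100 mm3. The monophosphate salt was gavaged daily for 20 days at 5, 10 or 15 mg/kg (free base) in acetate buffer pH 4.6/PEG300 (1:1), n = 8. Body weight and morbidity were monitored; ANOVA with Dunnett's test.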

[12] = tested on: Rattus norvegicus; assay: Toxicity in nude Rowett rat xenografted with human RT112 cells assessed as body weight loss at 5 mg/kg, po qd administered for 20 days; assay type: organism-based, RT-112; set-up: dose 5 mg/kg, route oral; conditions: in vivo, 480 h; outline: as §4
[13] = tested on: VM-CUB-1; assay: Antiproliferative activity against human VMCUB1 cells after 72 hrs; assay type: functional, cell-based; conditions: VM-CUB-1, 72 h
Outline: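 Bladder cancer lines from ATCC or DSMZ were seeded in 96-well plates (RT4, RT112 at 8500 cells/well; others at 5000 cells/well) in growth medium. Compound dilutions or DMSO were added 24 h later and incubated 72 h. Cells were fixed with glutaraldehyde, stained with 0.05% methylene blue and eluted with 3% HCl, then OD650 nm was read.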

[14] = tested on: Rattus norvegicus; assay: Inhibition of FGFR autophosphorylation in RT112 tumour bearing po dosed nude Rowett rat assessed as decrease in pFRS2 concentration administered as a single dose by Western blot analysis; assay type: functional, organism-based; outline: as §2
[15] = tested on: Tumour; assay: Dose normalized AUC in tumor of RT112/luc1 cells implanted athymic nude mouse at 5 mg/kg, iv by LC/MS/MS analysis; assay type: ADME, organism-based, Neoplasm; set-up: dose 5 mg/kg, route intravenous; conditions: in vivo
Outline: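 Female athymic nude mice carried subcutaneous RT112/luc1 tumors (5×10^6 cells, 50% Matrigel; about 300–400 mm3). Dosing was either 5 mg/kg iv by tail vein in NMP/PEG200 (1:9) or 20 mg/kg oral suspension in PEG300/D5W (2:1). Groups of mice (n = 4) were sacrificed at 0.083–24 h. Plasma and tumor levels were measured by LC-MS/MS (LOQ 5 ng/mL, 10 ng/g).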

[16] = Clearance in Wistar rat at 5 mg/kg, iv by LC-MS/MS analysis; assay type: ADME, organism-based; set-up: dose 5 mg/kg, route intravenous; conditions: in vivo; outline: as §1
[17] = target: Tyrosine-protein kinase ZAP-70 (Homo sapiens, UniProt P43403); assay: Inhibition of recombinant ZAP70
Outline: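 Purified recombinant kinases were tested under optimized conditions with peptide substrates. ATP was set at each kinase's Km. Phosphorylation was read out by microfluidic mobility shift, and IC50 values were determined.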

[18] = target: Phosphatidylinositol 4,5-bisphosphate 3-kinase catalytic subunit alpha isoform (Homo sapiens, UniProt P42336); assay: Inhibition of recombinant PI3Kalpha
[19] = tested on: RT-112; assay: Antitumor activity against human RT112 cells xenografted in nude rowett rat assessed as tumor regression at 15 mg/kg, po qd administered for 20 days; assay type: functional
Outline: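 Female nude Rowett rats aged 6–9 weeks were given 1×10^6 RT112 cells subcutaneously in HBSS/50% Matrigel. Treatment began at about 100 mm3 mean tumor volume (n = 8): monophosphate salt in acetate buffer pH 4.6/PEG300 (1:1) by gavage, 5 mL/kg, at 5, 10, 15 mg/kg/qd free base for 20 days. Tumors were measured by caliper (L×W×H×π/6). Readouts were T/C and % regression from start volume.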

[20] = target: Serine/threonine-protein kinase mTOR (Homo sapiens, UniProt P42345); assay: Inhibition of recombinant mTOR by luminescent kinase assay
[21] = Cmax in Wistar rat at 5 mg/kg, iv after 5 mins by LC-MS/MS analysis; assay type: ADME, organism-based; set-up: dose 5 mg/kg, route intravenous; conditions: in vivo; outline: as §1
[22] = target: Interleukin-1 receptor-associated kinase 4 (Homo sapiens, UniProt Q9NWZ3); assay: Inhibition of recombinant IRAK4; outline: as §3
Chain of Interleukin-1 receptor-associated kinase 4 (Q9NWZ3 whole entry): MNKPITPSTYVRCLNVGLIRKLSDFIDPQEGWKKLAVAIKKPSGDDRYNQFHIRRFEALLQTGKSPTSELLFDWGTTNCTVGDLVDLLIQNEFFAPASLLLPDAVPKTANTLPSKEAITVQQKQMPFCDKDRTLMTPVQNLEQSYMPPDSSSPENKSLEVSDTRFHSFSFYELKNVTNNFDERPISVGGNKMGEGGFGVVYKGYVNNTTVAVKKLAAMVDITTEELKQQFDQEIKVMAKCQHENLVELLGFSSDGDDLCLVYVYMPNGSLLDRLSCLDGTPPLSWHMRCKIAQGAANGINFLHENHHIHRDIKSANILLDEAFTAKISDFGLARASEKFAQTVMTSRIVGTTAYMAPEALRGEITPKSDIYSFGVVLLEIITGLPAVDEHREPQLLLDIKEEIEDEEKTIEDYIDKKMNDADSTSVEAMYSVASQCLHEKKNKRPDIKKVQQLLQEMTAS

Chain of Phosphatidylinositol 4,5-bisphosphate 3-kinase catalytic subunit alpha isoform (P42336 whole entry, canonical isoform): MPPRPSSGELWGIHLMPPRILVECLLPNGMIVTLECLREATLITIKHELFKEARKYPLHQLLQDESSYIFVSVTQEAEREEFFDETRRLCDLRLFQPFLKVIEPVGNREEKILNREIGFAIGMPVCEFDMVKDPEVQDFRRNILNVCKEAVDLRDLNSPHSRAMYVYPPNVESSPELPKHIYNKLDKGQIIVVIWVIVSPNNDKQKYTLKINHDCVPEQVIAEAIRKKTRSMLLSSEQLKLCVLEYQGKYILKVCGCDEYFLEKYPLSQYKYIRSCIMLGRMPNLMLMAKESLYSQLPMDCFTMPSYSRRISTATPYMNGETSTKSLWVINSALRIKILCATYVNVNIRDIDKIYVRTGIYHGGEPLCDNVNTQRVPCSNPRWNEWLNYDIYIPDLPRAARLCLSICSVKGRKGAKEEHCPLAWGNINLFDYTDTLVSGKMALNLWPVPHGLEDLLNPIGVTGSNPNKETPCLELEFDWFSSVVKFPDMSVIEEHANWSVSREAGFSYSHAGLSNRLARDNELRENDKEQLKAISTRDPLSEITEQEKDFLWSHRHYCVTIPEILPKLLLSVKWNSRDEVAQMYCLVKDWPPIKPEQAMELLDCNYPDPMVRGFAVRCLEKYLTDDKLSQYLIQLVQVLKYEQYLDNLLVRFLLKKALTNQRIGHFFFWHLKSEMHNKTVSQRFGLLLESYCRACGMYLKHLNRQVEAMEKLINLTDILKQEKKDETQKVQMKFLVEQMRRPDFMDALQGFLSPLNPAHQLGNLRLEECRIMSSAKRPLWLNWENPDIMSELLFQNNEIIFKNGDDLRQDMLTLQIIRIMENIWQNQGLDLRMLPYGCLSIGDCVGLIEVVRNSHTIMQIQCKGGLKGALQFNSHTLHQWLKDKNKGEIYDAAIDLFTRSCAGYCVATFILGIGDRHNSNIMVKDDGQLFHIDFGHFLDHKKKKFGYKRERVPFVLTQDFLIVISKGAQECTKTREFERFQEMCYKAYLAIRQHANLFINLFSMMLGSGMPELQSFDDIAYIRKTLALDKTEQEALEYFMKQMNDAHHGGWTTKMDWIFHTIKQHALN
Chain of Tyrosine-protein kinase CSK (P41240 whole entry): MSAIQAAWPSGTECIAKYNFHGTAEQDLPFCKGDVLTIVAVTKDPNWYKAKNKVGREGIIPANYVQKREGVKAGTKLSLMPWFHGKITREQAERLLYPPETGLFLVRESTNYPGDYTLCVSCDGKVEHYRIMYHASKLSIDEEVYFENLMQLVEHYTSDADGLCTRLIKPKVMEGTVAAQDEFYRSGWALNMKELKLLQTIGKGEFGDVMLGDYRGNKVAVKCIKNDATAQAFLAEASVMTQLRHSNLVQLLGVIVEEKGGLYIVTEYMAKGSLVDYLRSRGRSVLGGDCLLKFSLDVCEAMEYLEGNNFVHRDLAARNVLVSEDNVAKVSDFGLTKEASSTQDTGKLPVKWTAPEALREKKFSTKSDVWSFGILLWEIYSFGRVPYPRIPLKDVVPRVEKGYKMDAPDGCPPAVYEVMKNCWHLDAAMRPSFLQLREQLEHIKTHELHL
Chain of Casein kinase I isoform gamma-3 (Q9Y6M4 whole entry, canonical isoform): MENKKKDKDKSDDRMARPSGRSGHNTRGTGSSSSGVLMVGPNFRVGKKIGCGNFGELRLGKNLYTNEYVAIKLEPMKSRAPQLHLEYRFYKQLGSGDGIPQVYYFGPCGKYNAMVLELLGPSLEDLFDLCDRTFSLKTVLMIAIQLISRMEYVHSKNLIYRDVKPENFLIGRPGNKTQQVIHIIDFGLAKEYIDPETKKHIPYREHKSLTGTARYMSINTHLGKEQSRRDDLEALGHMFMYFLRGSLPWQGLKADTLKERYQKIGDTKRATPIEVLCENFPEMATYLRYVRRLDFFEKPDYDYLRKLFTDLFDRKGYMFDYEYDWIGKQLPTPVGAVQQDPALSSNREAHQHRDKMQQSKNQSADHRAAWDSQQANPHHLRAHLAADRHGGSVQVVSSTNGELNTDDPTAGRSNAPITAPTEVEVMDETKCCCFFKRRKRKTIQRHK
Chain of MAP kinase-interacting serine/threonine-protein kinase 1 (Q9BUB5 whole entry): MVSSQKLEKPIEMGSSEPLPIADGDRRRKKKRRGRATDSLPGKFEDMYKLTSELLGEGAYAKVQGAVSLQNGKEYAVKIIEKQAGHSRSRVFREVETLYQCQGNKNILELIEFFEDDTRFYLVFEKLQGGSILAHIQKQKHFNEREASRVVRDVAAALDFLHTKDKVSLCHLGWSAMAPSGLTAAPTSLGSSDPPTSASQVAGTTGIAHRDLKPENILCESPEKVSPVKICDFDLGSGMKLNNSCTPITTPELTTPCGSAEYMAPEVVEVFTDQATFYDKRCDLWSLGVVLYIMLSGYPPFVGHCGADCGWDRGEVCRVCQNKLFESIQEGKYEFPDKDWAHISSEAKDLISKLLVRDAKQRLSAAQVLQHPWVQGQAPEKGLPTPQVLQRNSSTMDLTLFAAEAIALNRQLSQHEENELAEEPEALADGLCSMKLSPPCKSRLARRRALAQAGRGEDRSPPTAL
Chain of Receptor tyrosine-protein kinase erbB-2 (P04626 whole entry): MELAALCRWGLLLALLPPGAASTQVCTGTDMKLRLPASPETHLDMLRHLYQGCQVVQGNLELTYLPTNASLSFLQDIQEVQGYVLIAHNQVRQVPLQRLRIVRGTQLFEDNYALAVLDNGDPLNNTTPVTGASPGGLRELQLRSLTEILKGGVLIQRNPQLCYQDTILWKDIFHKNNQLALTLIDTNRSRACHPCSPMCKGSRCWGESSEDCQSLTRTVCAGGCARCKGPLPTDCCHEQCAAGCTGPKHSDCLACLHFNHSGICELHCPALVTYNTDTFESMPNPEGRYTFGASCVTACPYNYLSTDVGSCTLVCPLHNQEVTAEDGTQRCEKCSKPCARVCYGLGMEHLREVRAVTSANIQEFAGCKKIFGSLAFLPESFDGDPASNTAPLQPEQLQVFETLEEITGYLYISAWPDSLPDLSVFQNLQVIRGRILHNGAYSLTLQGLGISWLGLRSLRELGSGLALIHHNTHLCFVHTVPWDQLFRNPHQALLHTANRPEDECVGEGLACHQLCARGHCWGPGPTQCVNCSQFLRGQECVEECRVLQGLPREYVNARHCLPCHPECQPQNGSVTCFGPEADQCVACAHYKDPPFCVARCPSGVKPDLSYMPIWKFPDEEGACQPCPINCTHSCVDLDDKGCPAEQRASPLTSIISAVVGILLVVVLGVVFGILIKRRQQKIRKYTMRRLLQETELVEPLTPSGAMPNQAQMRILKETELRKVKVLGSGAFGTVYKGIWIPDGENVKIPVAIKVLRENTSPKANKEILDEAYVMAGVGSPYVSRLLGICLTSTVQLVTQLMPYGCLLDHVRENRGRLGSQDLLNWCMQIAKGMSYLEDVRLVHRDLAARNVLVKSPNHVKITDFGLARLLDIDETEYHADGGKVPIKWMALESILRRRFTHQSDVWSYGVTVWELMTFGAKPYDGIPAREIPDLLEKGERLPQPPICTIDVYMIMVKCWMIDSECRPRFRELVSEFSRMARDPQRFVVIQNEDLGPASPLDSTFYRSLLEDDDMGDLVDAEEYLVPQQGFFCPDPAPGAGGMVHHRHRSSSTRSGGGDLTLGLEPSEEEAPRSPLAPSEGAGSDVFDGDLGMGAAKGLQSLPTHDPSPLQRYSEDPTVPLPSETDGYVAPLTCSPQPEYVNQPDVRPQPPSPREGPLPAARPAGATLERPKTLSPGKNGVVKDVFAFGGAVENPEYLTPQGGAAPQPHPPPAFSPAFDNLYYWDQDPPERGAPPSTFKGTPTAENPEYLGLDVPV
Chain of Tyrosine-protein kinase ZAP-70 (P43403 whole entry): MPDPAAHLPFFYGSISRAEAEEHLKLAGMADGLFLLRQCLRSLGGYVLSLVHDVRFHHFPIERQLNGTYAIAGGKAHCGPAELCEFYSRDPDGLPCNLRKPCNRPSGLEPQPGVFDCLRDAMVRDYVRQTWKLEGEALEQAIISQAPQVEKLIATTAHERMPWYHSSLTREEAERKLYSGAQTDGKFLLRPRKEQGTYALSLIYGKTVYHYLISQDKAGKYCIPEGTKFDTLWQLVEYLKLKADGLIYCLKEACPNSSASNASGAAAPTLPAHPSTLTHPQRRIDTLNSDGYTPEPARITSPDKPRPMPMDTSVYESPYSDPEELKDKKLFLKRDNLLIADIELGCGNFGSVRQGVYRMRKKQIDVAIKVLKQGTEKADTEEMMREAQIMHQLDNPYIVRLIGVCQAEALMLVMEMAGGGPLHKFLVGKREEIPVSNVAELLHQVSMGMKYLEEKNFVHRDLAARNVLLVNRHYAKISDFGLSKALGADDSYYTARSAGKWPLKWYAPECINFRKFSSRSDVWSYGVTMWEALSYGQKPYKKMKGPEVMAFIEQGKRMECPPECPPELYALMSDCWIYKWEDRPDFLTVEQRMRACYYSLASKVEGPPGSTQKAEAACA

In the case of `CCN1CCN(c2ccc(Nc3cc(N(C)C(=O)Nc4c(Cl)c(OC)cc(OC)c4Cl)ncn3)cc2)CC1.O=P(O)(O)O` [INFIGRATINIB PHOSPHATE], the pIC50 [1] was under 5.05, the AUC/dose [2] was 0.25 µM·h and the inhibition [3] was “Active”. For the same molecule, the inhibition [4] was “Dose-dependent effect”, the pIC50 [5] was under 5.00 and the half-life [6] was 258 min. For the same molecule, the pIC50 [7] was under 5.00, the pIC50 [8] was under 5.00 and the Vd [9] was 9.6 L/kg. The pIC50 [10] was under 5.00, the Activity [11] was “Non-toxic” and the Activity [12] was “Non-toxic”. For the same molecule, the pIC50 [13] was under 5.52, the Activity [14] was “Dose-dependent effect” and the AUC/dose [15] was 4.8 nmol·h/g. The clearance [16] was 60 mL/min/kg, the pIC50 [17] was under 5.00 and the pIC50 [18] was under 5.05. It also gave an Activity [19] of 73%, a pIC50 [20] of under 5.00 and a Cmax [21] of 970 nM. It also gave a pIC50 [22] of under 5.00.
